From ChEMBL document CHEMBL3792365, “Dioxol and dihydrodioxin analogs of 2- and 3-phenylacetonitriles as potent anti-cancer agents with nanomolar activity against a variety of human cancer cells” (2016)

Tests used:
Assay type in all cases: functional
[1] = Growth inhibition of human PC3 cells after 48 hrs by sulforhodamine B assay; conditions: PC-3, 48 h
Procedure, shortened: (§1)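 Five-dose concentration series run across a panel of 60 human tumour cell lines. GI50 is taken as the drug concentration giving a 50% reduction in net protein increase relative to untreated control cells.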

MCF7 [2] = test: Growth inhibition of human MCF7 cells after 48 hrs by sulforhodamine B assay; conditions: MCF7, 48 h
Procedure, shortened: (§2)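 Five-dose testing against a 60-line human tumor cell panel. GI50 is the drug concentration giving a 50% reduction in net protein increase relative to untreated control cells.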

[3] = Growth inhibition of human HOP92 cells at 10 uM after 48 hrs by sulforhodamine B assay; conditions: HOP-92, 48 h, values are per cent of control
SR [4] = test: Growth inhibition of human SR cells after 48 hrs by sulforhodamine B assay; procedure, shortened: as §1
MCF7 [5] = test: Growth inhibition of human MCF7 cells at 10 uM after 48 hrs by sulforhodamine B assay; conditions: MCF7, 48 h, values are per cent of control
NCI-H23 = test: Growth inhibition of human NCI-H23 cells after 48 hrs by sulforhodamine B assay; conditions: NCI-H23, 48 h; procedure, shortened: as §1
CCRF-CEM = test: Growth inhibition of human CCRF-CEM cells at 10 uM after 48 hrs by sulforhodamine B assay; conditions: values are per cent of control
[6] = Growth inhibition of human RPMI8226 cells at 10 uM after 48 hrs by sulforhodamine B assay; conditions: RPMI-8226, 48 h, values are per cent of control
[7] = Growth inhibition of human SKOV3 cells after 48 hrs by sulforhodamine B assay; conditions: SK-OV-3, 48 h; procedure, shortened: as §1
MDA-MB-468 = test: Growth inhibition of human MDA-MB-468 cells at 10 uM after 48 hrs by sulforhodamine B assay; conditions: MDA-MB-468, 48 h, values are per cent of control
[8] = Growth inhibition of human MOLT4 cells at 10 uM after 48 hrs by sulforhodamine B assay; conditions: MOLT-4, 48 h, values are per cent of control
[9] = Growth inhibition of human SNB19 cells at 10 uM after 48 hrs by sulforhodamine B assay; conditions: SNB-19, 48 h, values are per cent of control
[10] = Growth inhibition of human PC3 cells at 10 uM after 48 hrs by sulforhodamine B assay; conditions: PC-3, 48 h, values are per cent of control
[11] = Growth inhibition of human Caki1 cells after 48 hrs by sulforhodamine B assay; conditions: CAKI-1, 48 h; procedure, shortened: as §2
MDA-MB-231 = test: Growth inhibition of human MDA-MB-231 cells after 48 hrs by sulforhodamine B assay; conditions: MDA-MB-231, 48 h; procedure, shortened: as §2
[12] = Growth inhibition of human UACC257 cells at 10 uM after 48 hrs by sulforhodamine B assay; conditions: UACC-257, 48 h, values are per cent of control
U-251 [13] = test: Growth inhibition of human U251 cells at 10 uM after 48 hrs by sulforhodamine B assay; conditions: U-251, 48 h, values are per cent of control
[14] = Growth inhibition of human SF539 cells after 48 hrs by sulforhodamine B assay; conditions: SF-539, 48 h; procedure, shortened: as §1
[15] = Growth inhibition of human HOP92 cells after 48 hrs by sulforhodamine B assay; conditions: HOP-92, 48 h; procedure, shortened: as §2
[16] = Growth inhibition of human NCI-ADR-RES cells after 48 hrs by sulforhodamine B assay; procedure, shortened: as §1
[17] = Growth inhibition of human BT549 cells at 10 uM after 48 hrs by sulforhodamine B assay; conditions: BT-549, 48 h, values are per cent of control
[18] = Growth inhibition of human UO31 cells after 48 hrs by sulforhodamine B assay; conditions: UO-31, 48 h
Procedure, shortened: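 Five-dose testing across the 60-line human tumour cell panel. GI50 is the drug concentration that gives a 50% reduction in net protein increase relative to control cells.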

KM12 [19] = test: Growth inhibition of human KM12 cells at 10 uM after 48 hrs by sulforhodamine B assay; conditions: KM12, 48 h, values are per cent of control
MDA-MB-435 [20] = test: Growth inhibition of human MDA-MB-435 cells after 48 hrs by sulforhodamine B assay; conditions: MDA-MB-435, 48 h; procedure, shortened: as §2
KM12 [21] = test: Growth inhibition of human KM12 cells after 48 hrs by sulforhodamine B assay; conditions: KM12, 48 h; procedure, shortened: as §2
Malme-3M = test: Growth inhibition of human MALME-3M cells at 10 uM after 48 hrs by sulforhodamine B assay; conditions: values are per cent of control
[22] = Growth inhibition of human DU145 cells after 48 hrs by sulforhodamine B assay; conditions: DU-145, 48 h; procedure, shortened: as §2
SR [23] = test: Growth inhibition of human SR cells at 10 uM after 48 hrs by sulforhodamine B assay; conditions: values are per cent of control
[24] = Growth inhibition of human HOP62 cells at 10 uM after 48 hrs by sulforhodamine B assay; conditions: HOP-62, 48 h, values are per cent of control
[25] = Growth inhibition of human HOP62 cells after 48 hrs by sulforhodamine B assay; conditions: HOP-62, 48 h; procedure, shortened: as §2
NCI-H226 = test: Growth inhibition of human NCI-H226 cells at 10 uM after 48 hrs by sulforhodamine B assay; conditions: NCI-H226, 48 h, values are per cent of control
SK-MEL-5 = test: Growth inhibition of human SK-MEL-5 cells after 48 hrs by sulforhodamine B assay; conditions: SK-MEL-5, 48 h; procedure, shortened: as §1
[26] = Growth inhibition of human HL-60(TB) cells after 48 hrs by sulforhodamine B assay; conditions: HL-60, 48 h
Procedure, shortened: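 Five-dose study across the 60-cell human tumour panel. GI50 is the drug concentration giving a 50% reduction in net protein increase relative to control cells.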

[27] = Growth inhibition of human HL-60(TB) cells at 10 uM after 48 hrs by sulforhodamine B assay; conditions: HL-60, 48 h, values are per cent of control
[28] = Growth inhibition of human Hs 578T cells after 48 hrs by sulforhodamine B assay; procedure, shortened: as §2
[29] = Growth inhibition of human HCC2998 cells after 48 hrs by sulforhodamine B assay; conditions: HCC 2998, 48 h; procedure, shortened: as §2
U-251 [30] = test: Growth inhibition of human U251 cells after 48 hrs by sulforhodamine B assay; conditions: U-251, 48 h; procedure, shortened: as §1
MDA-MB-435 [31] = test: Growth inhibition of human MDA-MB-435 cells at 10 uM after 48 hrs by sulforhodamine B assay; conditions: MDA-MB-435, 48 h, values are per cent of control
NCI-H522 = test: Growth inhibition of human NCI-H522 cells after 48 hrs by sulforhodamine B assay; conditions: NCI-H522, 48 h; procedure, shortened: as §1
[32] = Growth inhibition of human SF268 cells after 48 hrs by sulforhodamine B assay; conditions: SF-268, 48 h; procedure, shortened: as §1
[33] = Growth inhibition of human HCT15 cells after 48 hrs by sulforhodamine B assay; conditions: HCT-15, 48 h; procedure, shortened: as §2
[34] = Growth inhibition of human SW620 cells after 48 hrs by sulforhodamine B assay; conditions: SW-620, 48 h; procedure, shortened: as §1
[35] = Growth inhibition of human OVCAR3 cells at 10 uM after 48 hrs by sulforhodamine B assay; conditions: OVCAR-3, 48 h, values are per cent of control

Structure (SMILES): COc1ccc(/C(C#N)=C/c2ccc3c(c2)OCCO3)cc1
- GI50 [1]: > 100 µM
- GI50 (MCF7 [2]): 3.01 µM
- growth, % of control at 10 µM [3]: 89%
- GI50 (SR [4]): 2.76 µM
- growth, % of control at 10 µM (MCF7 [5]): 24.4%
- GI50 (NCI-H23): > 100 µM
- growth, % of control at 10 µM (CCRF-CEM): 58.7%
- growth, % of control at 10 µM [6]: 80.8%
- GI50 [7]: > 100 µM
- growth, % of control at 10 µM (MDA-MB-468): 14.8%
- growth, % of control at 10 µM [8]: 32.2%
- growth, % of control at 10 µM [9]: 83.3%
- growth, % of control at 10 µM [10]: 70.9%
- GI50 [11]: > 100 µM
- GI50 (MDA-MB-231): 69.3 µM
- growth, % of control at 10 µM [12]: 76.7%
- growth, % of control at 10 µM (U-251 [13]): 36.3%
- GI50 [14]: 73.1 µM
- GI50 [15]: > 100 µM
- GI50 [16]: 4.45 µM
- growth, % of control at 10 µM [17]: 56.6%
- GI50 [18]: > 100 µM
- growth, % of control at 10 µM (KM12 [19]): 27.8%
- GI50 (MDA-MB-435 [20]): 0.51 µM
- GI50 (KM12 [21]): 4.26 µM
- growth, % of control at 10 µM (Malme-3M): 64.6%
- GI50 [22]: > 100 µM
- growth, % of control at 10 µM (SR [23]): -1.3%
- growth, % of control at 10 µM [24]: 68.3%
- GI50 [25]: > 100 µM
- growth, % of control at 10 µM (NCI-H226): 81.2%
- GI50 (SK-MEL-5): 3.54 µM
- GI50 [26]: > 100 µM
- growth, % of control at 10 µM [27]: 38%
- GI50 [28]: > 100 µM
- GI50 [29]: 7.78 µM
- GI50 (U-251 [30]): > 100 µM
- growth, % of control at 10 µM (MDA-MB-435 [31]): -29.8%
- GI50 (NCI-H522): > 100 µM
- GI50 [32]: > 100 µM
- GI50 [33]: 2.1 µM
- GI50 [34]: 3.93 µM

Structure (SMILES): COc1ccc(/C=C(\C#N)c2ccc3c(c2)OCO3)c2ccccc12
- GI50 [1]: 3.04 µM
- GI50 (MCF7 [2]): 0.61 µM
- GI50 (SR [4]): 5.44 µM
- growth, % of control at 10 µM (MCF7 [5]): 12.1%
- GI50 (NCI-H23): 5.09 µM
- growth, % of control at 10 µM (CCRF-CEM): 21.6%
- growth, % of control at 10 µM [6]: 5.3%
- growth, % of control at 10 µM [35]: -21.2%
- GI50 [7]: 2.35 µM
- growth, % of control at 10 µM (MDA-MB-468): -14.5%
- growth, % of control at 10 µM [8]: 26.8%
- growth, % of control at 10 µM [9]: 36.1%
- growth, % of control at 10 µM [10]: 36.1%
- GI50 [11]: 2.06 µM
- GI50 (MDA-MB-231): 2.43 µM
- growth, % of control at 10 µM [12]: 41%
- growth, % of control at 10 µM (U-251 [13]): 18.7%
- GI50 [14]: 1.58 µM
- GI50 [15]: 12 µM
- GI50 [16]: 1.65 µM
- growth, % of control at 10 µM [17]: 26.6%
- GI50 [18]: 6.24 µM
- growth, % of control at 10 µM (KM12 [19]): 21%
- GI50 (MDA-MB-435 [20]): 0.31 µM
- GI50 (KM12 [21]): 2.39 µM
- growth, % of control at 10 µM (Malme-3M): 37.9%
- GI50 [22]: 3.49 µM
- growth, % of control at 10 µM (SR [23]): 18.4%
- growth, % of control at 10 µM [24]: 44.4%
- GI50 [25]: 2.14 µM
- growth, % of control at 10 µM (NCI-H226): 38.5%
- GI50 (SK-MEL-5): 1.52 µM
- GI50 [26]: 1.57 µM
- growth, % of control at 10 µM [27]: 7.8%
- GI50 [28]: 2.63 µM
- GI50 [29]: 5.42 µM
- GI50 (U-251 [30]): 2.71 µM
- growth, % of control at 10 µM (MDA-MB-435 [31]): -26.3%
- GI50 (NCI-H522): 2.37 µM
- GI50 [32]: 9.34 µM
- GI50 [33]: 0.75 µM
- GI50 [34]: 0.72 µM
